A short description of experiment [1]: inhibitors of TNFa-induced NFkB p65 translocation, primary screen, imaging, HUVEC, MLSMR starter and 10KST1 sets (AID 438).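 For inhibition: signal is the nuclear over cytoplasmic p65 intensity ratio per well.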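 Note: compound added about 3h40 before a 20 min TNFalpha stimulation.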 Conditions: HUVEC TNFa-induced p65 nuclear translocation; cell count: measured here: nuclei count (cytotoxicity indicator), at 2.08 µM; inhibition: at 2 µM, stronger effect = higher value, 0% TNFa-plus-vehicle, 100% no-TNFa wells.
The nature of experiment [2]: endothelial E-selectin expression blockers – imaging, HUVEC, immunofluorescence, MLSMR starter and 10KST1 sets, primary screen (AID 487;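 active = visually confirmed hit in the image check and inhibition above 20%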;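 for inhibition: signal is fraction of cell area covered by stained E-selectin grains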;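 for nuclei count: 100% = median nuclei count of all wells on the same plate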). Conditions: HUVEC TNFalpha-induced E-selectin immunofluorescence imaging, at 2 µM; inhibition: stronger effect = higher value; nuclei count: measured here: cell number, toxicity.
Experiment [3] in a line: Primary imaging screen for DUSP6 inhibitors that restore phospho-Erk in transfected HeLa cells, chemical complementation (AID 609;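 active = compounds giving at least 50% inhibition in the cell-based MKP-3 phosphatase rescue imaging test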;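 for inhibition: phospho-Erk level distribution per well compared with pooled transfected vehicle control wells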). As to conditions: HeLa MKP-3 transfected, phospho-Erk imaging KS statistic, at 10 µM, cells stimulated with TPA for 15 min.
Experiment [4] addresses Dual specificity protein phosphatase 6 (Homo sapiens) (UniProt Q16828). The experiment is described as above. Conditions: HeLa MKP-3 transfected, phospho-Erk imaging KS statistic; at 10 µM; stronger effect = higher value; cells stimulated with TPA for 15 min.
Experiment [5] addresses Voltage-gated potassium channel subunit beta-2 (Rattus norvegicus) (UniProt P62483). Briefly: inhibitors of rat Kvbeta2 reductase activity – biochemical, NADPH fluorescence, primary screen (AID 622;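 active = fluorescence slope higher than the sample average by over 3 SD, cut at about -0.22 in these data, passing the limit was not always enough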;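 note: slope of raw intensity against log time taken from 70 to 1610 s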). As to conditions: recombinant KvBeta, 4-cyanobenzaldehyde reduction, at 10 µM, stronger effect = higher value.
Experiment [6] shares this target. Briefly: enhancers of rat Kvbeta2 NADPH turnover – biochemical, NADPH fluorescence, primary screen (AID 623;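 active = NADPH fluorescence slope more negative than the mean of all samples by about 3 SD, 99.7% confidence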;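 note: fluorescence intensity change per second fitted from 20 to 320 s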). As to conditions: Recombinant KvBeta, NADPH fluorescence decrease slope, 10 min; at 10 µM; stronger effect = lower value.
In experiment [7] the target is Muscarinic acetylcholine receptor M4 (Homo sapiens) (UniProt P08173). The experiment in a line: M4-linked GIRK flux change, two-sided – cell-based, HEK293 M4/GIRK, thallium flux, BTC-AM, M4 allosteric agonist project, primary screen (AID 625;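 active = fluorescence slope after compound addition differing from the mean of all tested samples at 99.7% confidence, mostly higher but some lower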;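 note: thallium influx through GIRK channels coupled to M4 in HEK293 cells with BTC-AM dye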). As to conditions: at 10 µM, actives lie on both sides. Put shortly: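 assay system = HEK293 cells with M4 receptor and GIRK channels | medium = pH 7.3 thallium assay buffer | doses = 10 µM final, single point | timing = cells overnight at 37 °C, BTC-AM loading 1 h, reads 2 min total | signal = BTC-AM fluorescence, 1 Hz kinetic reads | read-out = post-addition slope, 15–24 s, of baseline-normalized fluorescence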
Chain of Muscarinic acetylcholine receptor M4 (Homo sapiens) (P08173 whole entry, looked up): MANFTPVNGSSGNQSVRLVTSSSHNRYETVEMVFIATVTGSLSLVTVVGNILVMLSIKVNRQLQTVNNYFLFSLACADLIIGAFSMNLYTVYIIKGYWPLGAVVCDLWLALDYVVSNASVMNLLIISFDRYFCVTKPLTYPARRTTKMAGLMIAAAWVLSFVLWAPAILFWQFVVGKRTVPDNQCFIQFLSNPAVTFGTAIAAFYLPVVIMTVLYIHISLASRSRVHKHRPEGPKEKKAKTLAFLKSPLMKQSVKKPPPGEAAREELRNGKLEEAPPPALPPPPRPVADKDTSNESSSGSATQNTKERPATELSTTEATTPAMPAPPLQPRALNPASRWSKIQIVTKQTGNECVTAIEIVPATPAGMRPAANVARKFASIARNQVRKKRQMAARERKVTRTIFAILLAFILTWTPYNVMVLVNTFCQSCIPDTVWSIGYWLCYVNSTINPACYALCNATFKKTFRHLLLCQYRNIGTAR

Experiment [8] is described as follows: inhibitors of larval lipid processing in zebrafish, primary screen, whole organism, PED6 fluorescence, gall bladder and intestine (AID 686;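 active = a full or partial loss of lipid-probe fluorescence in the fish gall bladder, intestine or both, judged by eye; inactive = no fluorescence loss, or compound toxic to the fish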;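 note: larvae 5 to 7 days old with five fish per well; signal comes from phospholipase A2 cleavage of quenched PED6 carried via bile; overnight exposure to compound and PED6 before scoring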). As to conditions: Zebrafish larvae PED6 lipid processing, fluorescence scoring; screened at 20 µM (by protocol). In outline:
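Also added: quenched phospholipase substrate PED6, 100 nM final, ingested by larvae; System: zebrafish larvae, 5-7 d; Quantity: 5 larvae per well; Compound: 20 µM single dose; Schedule: overnight compound and PED6 incubation; Read-out: visual per-well fluorescence inhibition score; Measured by: By-eye fluorescence microscopy; Medium: E3.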

Experiment [9] can be described thus: loss of swimming-algae plug formation – whole organism, Chlamydomonas reinhardtii, WT vs cilia-less mutant, absorbance, 96-well, primary screen (AID 463189;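 active = inhibition at or above 50% relative to wild type and mutant plate controls; inactive = inhibition below 50%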;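 note: 0% = wild type cc124 cells in DMSO and 100% = ciliumless bld1 mutant cells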). Conditions: Chlamydomonas reinhardtii gravitaxis, OD600 absorbance, 2 days; at 10 µM; stronger effect = higher value.
Where [10] appears, read: measured here: cell density z-score.
The mark [11] stands for this setting: measured here: nuclear c-Myc green intensity z-score.
The mark [12] stands for this setting: measured here: nuclear pErk red intensity z-score, stronger effect = higher value.

The source made the active and inactive calls.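 Rule for the calls, unless noted: active = inhibition above 20% together with a positive visual image hit; inconclusive = visual image hit but inhibition not above 20%; inactive = no visual image hit.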

This note sets out measurements from PubChem BioAssay.

Chain of Voltage-gated potassium channel subunit beta-2 (Rattus norvegicus) (P62483 whole entry, looked up): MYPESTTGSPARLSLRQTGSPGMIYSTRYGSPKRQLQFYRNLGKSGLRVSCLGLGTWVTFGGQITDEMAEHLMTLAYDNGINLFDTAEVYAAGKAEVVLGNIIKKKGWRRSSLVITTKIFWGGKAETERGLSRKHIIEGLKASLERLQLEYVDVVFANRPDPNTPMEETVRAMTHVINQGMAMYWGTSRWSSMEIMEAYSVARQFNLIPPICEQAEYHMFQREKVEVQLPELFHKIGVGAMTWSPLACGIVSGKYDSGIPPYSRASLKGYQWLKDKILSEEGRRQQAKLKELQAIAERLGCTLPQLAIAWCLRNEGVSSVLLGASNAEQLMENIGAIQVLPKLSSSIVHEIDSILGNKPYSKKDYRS
Chain of Dual specificity protein phosphatase 6 (Homo sapiens) (Q16828 whole entry, looked up): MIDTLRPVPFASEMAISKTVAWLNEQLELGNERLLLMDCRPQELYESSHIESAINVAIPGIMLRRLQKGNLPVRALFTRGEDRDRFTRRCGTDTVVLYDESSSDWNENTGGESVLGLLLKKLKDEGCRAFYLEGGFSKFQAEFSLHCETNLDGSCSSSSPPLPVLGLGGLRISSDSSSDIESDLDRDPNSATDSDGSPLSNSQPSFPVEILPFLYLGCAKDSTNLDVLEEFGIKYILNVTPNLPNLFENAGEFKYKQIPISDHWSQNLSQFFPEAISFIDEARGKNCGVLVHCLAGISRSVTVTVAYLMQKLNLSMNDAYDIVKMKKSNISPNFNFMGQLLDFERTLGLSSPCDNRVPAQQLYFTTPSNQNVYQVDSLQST

With `CCOc1ccc2nc(NC(NC(=O)CC)(C(=O)OC)C(F)(F)F)sc2c1` (stereo unspecified), in experiment [1], the cell count came out at 362. Also, the inhibition (usually the change of the read-out against control, counted positive when it falls) in experiment [1] is -7% (inactive); in experiment [2] it was -214% (inactive); in experiment [4], 3.42% (inactive); in [9] it was -2.07% (inactive). Besides, the nuclei count in [2] was 195%. The z-score was -0.714 in experiment [3] (setting [10]), 0.587 in [3] (setting [11]) and 0.266 in experiment [3] (setting [12]). Also, the fluorescence slope was -0.424 (inactive) in experiment [5] and 0.00487 (inactive) in experiment [7]. The NADPH fluorescence slope in [6] is -8.8e-05 (inactive). The call in experiment [8] was inactive.
As to `O=C(c1ccccc1)n1c(=S)nc2ccccn21`, the cell count in [1] was 751. The inhibition in experiment [1] was -1.4% (inactive); in [2], -18.3% (inactive); in experiment [4], 7.21% (inactive); in [9], 3.62% (inactive). Further, the nuclei count in experiment [2] is 144%. Further, the z-score in [3] (setting [10]) was 0.295; in experiment [3] (setting [11]), -2.19; in experiment [3] (setting [12]), 0.415. Besides, the fluorescence slope was -0.421 (inactive) in experiment [5] and 0.00539 (inactive) in [7]. In [6], the NADPH fluorescence slope is -3.2e-05 (inactive). Besides, the result in [8] was inactive.
As to `C=CCOc1nc2c(c(=O)n(Cc3ccc(Cl)cc3)c(=O)n2C)n1C`, the cell count in [1] came to 534. The inhibition in [1] is -5.1% (inactive); in experiment [2] it was 22.1% (inactive); in [4] it was -9.91% (inactive); in experiment [9] it was -3.62% (inactive). Also, in experiment [2], the nuclei count was 170%. Further, the figures for the z-score in experiment [3] (setting [10]), in experiment [3] (setting [11]) and in experiment [3] (setting [12]) were -0.487, 1.21 and 0.796, respectively. For the same molecule, the fluorescence slope is -0.414 (inactive) in [5] and 0.00453 (inactive) in [7]. In addition, the NADPH fluorescence slope in experiment [6] was -5.4e-05 (inactive). The result in [8] was inactive.
For the molecule `CCCCSc1nc(N)c(C#N)c(-c2cccs2)c1C#N`, the cell count in [1] is 652. Moreover, the inhibition in experiment [1] was -3.4% (inactive); in experiment [2], -1.9% (inactive); in experiment [4], -4.7% (inactive); in experiment [9], -8.35% (inactive). The nuclei count in experiment [2] stood at 141%. Further, the z-score in [3] (setting [10]) is 1.43; in experiment [3] (setting [11]), 0.907; in [3] (setting [12]) it was -0.946. Also, the fluorescence slope was -0.432 (inactive) in experiment [5] and 0.00886 (inactive) in experiment [7]. Moreover, the NADPH fluorescence slope in [6] was -1.7e-05 (inactive). Also, the molecule was classed as inactive in [8].
Turning to `CN(CCNC(=O)c1ccc(/C=N/O)nc1)Cc1ccccc1`, in experiment [1], the cell count turned out to be 620. The inhibition in experiment [1] is -9.1% (inactive); in experiment [2], -41% (inactive); in experiment [4], 1.63% (inactive); in experiment [9], 1.08% (inactive). For the same molecule, in [2], the nuclei count worked out at 182%. Further, the z-score was -0.419 in experiment [3] (setting [10]), -0.398 in experiment [3] (setting [11]) and -0.0227 in experiment [3] (setting [12]). The fluorescence slope in experiment [5] is -0.479 (inactive); in experiment [7], 0.00471 (inactive). Moreover, the NADPH fluorescence slope in [6] was -5.2e-05 (inactive). Besides, the result in [8] was inactive.
Consider `COc1ccc2[nH]c(C)c(C(=O)CN3CCOCC3)c2c1`, for which the cell count in experiment [1] came to 640. The inhibition was 7.2% (inactive) in experiment [1], -85.7% (inactive) in experiment [2], -1.98% (inactive) in [4] and 13.2% (inactive) in experiment [9]. In addition, the nuclei count in experiment [2] amounted to 184%. Also, the z-score is -1.08 in experiment [3] (setting [10]), 1.22 in [3] (setting [11]) and 0.499 in experiment [3] (setting [12]). Further, the fluorescence slope is -0.466 (inactive) in experiment [5] and 0.00952 (inactive) in experiment [7]. The NADPH fluorescence slope in experiment [6] is -6.6e-05 (inactive). Further, the outcome in experiment [8] was inactive.
For `Cc1c(C)c2cc(Cl)c(O)c(CN3CCCC(C)C3)c2oc1=O` (stereo unspecified), the cell count in experiment [1] was 540. Also, the inhibition is -4.7% (inactive) in experiment [1], 45.7% (inactive) in [2], 9.37% (inactive) in experiment [4] and -7.68% (inactive) in experiment [9]. The molecule also gave a nuclei count in experiment [2] of 94.2%. Further, the figures for the z-score in [3] (setting [10]), in [3] (setting [11]) and in experiment [3] (setting [12]) were 0.999, 0.842 and -1.58, respectively. Further, the values for the fluorescence slope in [5] and in experiment [7] were -0.0221 (inactive) and 0.00608 (inactive), respectively. For the same molecule, the NADPH fluorescence slope in experiment [6] was -5.4e-06 (inactive). The outcome in experiment [8] was inactive.
